Published values collected from several papers.
Protocols differ between the studies behind these lines. ≈ marks a conversion by molar mass, not a printed value.

| SMILES | organism | test | system | setting | measurement | value |
| --- | --- | --- | --- | --- | --- | --- |
| CC[C@H](C)C[C@H](C)CCCCCCCCC(=O)N[C@H]1C[C@@H](O)[C@@H](NCCN)NC(=O)[C@@H]2[C@@H](O)CCN2C(=O)[C@H]([C@H](O)CCN)NC(=O)[C@H]([C@H](O)[C@@H](O)c2ccc(O)cc2)NC(=O)[C@@H]2C[C@@H](O)CN2C(=O)[C@H]([C@@H](C)O)NC1=O | Lodderomyces parapsilosis | microbial growth, broth dilution | ATCC22019 |  | MIC | 0.5 µg/mL |
| CCOC(=O)c1ccccc1S(=O)(=O)NC(=O)Nc1nc(Cl)cc(OC)n1 | Lodderomyces parapsilosis | microbial growth, broth dilution |  | 24 h | MIC50 | 1.1 µM |
| O=c1[nH]c(=O)n([C@H]2C[C@H](O)[C@@H](CO)O2)cc1/C=C/Br | Human alphaherpesvirus 1 | cytopathic effect | HEL |  | EC50 | 2 µM |
| O=C(NCc1ccc2c(c1)OCO2)c1ccc(Br)cc1F | Aspergillus brasiliensis | microbial growth | ATCC16404 | 72 h | MIC | > 200 µM |
| O=[N+]([O-])c1ccc(C2=[N+]([O-])c3ccccc3N3CCN=C23)cc1 | Bacteroides fragilis | microbial growth |  |  | MIC50 | ≤ 0.06 µg/mL |
| Cn1cnc2nc(NCc3ccc(Cl)c(Cl)c3)[nH]c(=O)c21 | Bacteroides fragilis | microbial growth, agar dilution |  | 48 h | MIC | > 32 µg/mL |
| OC(Cn1cncn1)(Cn1cncn1)c1ccc(F)cc1F | Aspergillus niger | microbial killing |  |  | MFC | 40 µM (≈ 12.3 µg/mL) |
| Nc1ccn(C[C@@H](CO)OCP(=O)(O)O)c(=O)n1 | Human alphaherpesvirus 1 | cytopathic effect | HEL |  | EC50 | 2 µM |
| CC(C)[C@H](N)C(=O)OCCCCCn1cnc2nc(NCc3ccc(Cl)c(Cl)c3)[nH]c(=O)c21 | Bacteroides fragilis | microbial growth, agar dilution |  | 48 h | MIC | > 32 µg/mL |
| Cc1ncc([N+](=O)[O-])n1CCO | Bacteroides fragilis | microbial growth |  |  | MIC50 | 0.5 µg/mL |
| Nc1nc2c(ncn2COCCO)c(=O)[nH]1 | Human alphaherpesvirus 1 | cytopathic effect | HEL |  | EC50 | 0.2 µM |
| CCCCCOc1ccc(-c2cc(-c3ccc(C(=O)N[C@H]4C[C@@H](O)[C@@H](O)NC(=O)[C@@H]5[C@@H](O)[C@@H](C)CN5C(=O)[C@H]([C@H](O)CC(N)=O)NC(=O)[C@H]([C@H](O)[C@@H](O)c5ccc(O)c(OS(=O)(=O)O)c5)NC(=O)[C@@H]5C[C@@H](O)CN5C(=O)[C@H]([C@@H](C)O)NC4=O)cc3)no2)cc1 | Lodderomyces parapsilosis | microbial growth |  |  | MIC90 | 4 µg/mL (≈ 3.15 µM) |
